IMP-1 inhibitor = inhibitors of Pseudomonas aeruginosa IMP-1 metallo-beta-lactamase. purified IMP-1, nitrocefin hydrolysis, epi-absorbance fluorescence. inhibition, % at 5.6 µM. AID 1556. hit rate 0.45% among 290,000;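 active = inhibition above the mean plus 3 SD of all compounds in the same screening run, cut at about 4.5% in these data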;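 also: 0% = IMP-1 with DMSO and 100% = DMSO wells lacking enzyme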
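System: Purified IMP-1 | Read-out basis: Percent enzyme inhibition | Controls: IMP-1 with DMSO as 0%, enzyme-free DMSO as 100% | Replicates: One well per compound | Doses: 5.6 µM nominal single concentration | Detection: Epi-absorbance fluorescence, 480 nm excitation, 530 nm emission | Incubation: 25 °C, 15 min preincubation, 25 min reaction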
PolyA inh = blocks polyadenylation in yeast reporter cells; AID 1875; S. cerevisiae SKY197-pL101 polyadenylation reporter, beta-gal luminescence; efflux-impaired pdr1/pdr3 knockout yeast; score 100 = 6 SD above DMSO; activity score, % at 12 µM; hit rate 0.02% among 300,000;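 active = lowest replicate activity score at least 50, where 100 means six control SD above control mean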;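 also: yeast exposed to compound for 9 h at 30 °C; higher score means more reporter readthrough which indicates perturbed polyadenylation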
SUMO Mot1 rescue = blocks SUMOylation pathway, rescuing yeast Mot1-301 growth | S. cerevisiae Mot1-301 growth rescue, ATP luminescence, 38.5C; percent above DMSO median, 100 means doubled | growth rescue, % at 18.8 µM | hit rate 1% among 320,000 | AID 2716;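 active = every valid replicate shows activation above 250% relative to neutral control wells; inactive = the rest, any valid replicate at or below 250%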;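 also: OY570 slx delta 5 strain wells were the positive control but not used for scaling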
NALP1 yeast inh = blocks the NALP1 inflammasome reconstituted in yeast; S. cerevisiae NALP1/ASC/caspase-1 growth, X-gal OD620, 72 h; inhibition, % at 10 µM; hit rate 0.61% among 280,000; in the data active = inhibition mostly above about 24%, no sharp cut-off; inactive = mostly below about 32%
VIM-2 inhibitor = inhibitors of Pseudomonas aeruginosa VIM-2 metallo-beta-lactamase. inhibition, % at 5.6 µM. hit rate 0.89% among 290,000. purified VIM-2, nitrocefin hydrolysis, epi-absorbance fluorescence;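 active = inhibition above the mean of all tested compounds plus 3 SD, cutoff set per screening run, cut at about 7.5% in these data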;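 also: red hydrolysis product quenches plate fluorescence so inhibitors raise well fluorescence; 0% = enzyme with DMSO and 100% = DMSO without enzyme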
NALP3 yeast inh = NALP3 inhibition in yeast; Yeast reconstituted NLRP3/ASC/caspase-1, beta-gal luminescence, 24 h; inhibition, % at 10 µM; hit rate 0.39% among 330,000; AID 2825;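 active = inhibition of 50% or more; inactive = inhibition below 50%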;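 also: plate controls were induced DMSO wells for no effect and uninduced yeast grown without galactose for full effect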
VIM-2 inh confirm = VIM-2 inhibition, confirmation assay. inhibition, % at 5.6 µM. shares compounds with IMP-1 inhibitor. hit rate 73% among 200. purified VIM-2 enzyme, nitrocefin absorbance; in the data active = inhibition above about 8%;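 also: 0% = enzyme with vehicle and 100% = no enzyme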
TEM-1 inh 2 = blocks E. coli TEM-1 beta-lactamase, VIM-2 IMP-1 counter-screen; hit rate 50% among 200; AID 2184; inhibition, % at 5.6 µM; nitrocefin absorbance inhibition; shares compounds with IMP-1 inhibitor; in the data active = inhibition above about 0.66%
Target sequence (P62593 whole entry, looked up): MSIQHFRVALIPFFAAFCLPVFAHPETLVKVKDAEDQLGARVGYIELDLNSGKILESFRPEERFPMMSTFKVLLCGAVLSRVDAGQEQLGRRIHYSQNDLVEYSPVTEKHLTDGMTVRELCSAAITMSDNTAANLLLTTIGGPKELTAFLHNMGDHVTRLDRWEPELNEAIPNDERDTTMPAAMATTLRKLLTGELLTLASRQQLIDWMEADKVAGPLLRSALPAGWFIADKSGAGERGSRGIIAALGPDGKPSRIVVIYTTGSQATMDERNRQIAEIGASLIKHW
IMP-1 confirm = confirmation of P. aeruginosa IMP-1 metallo-beta-lactamase inhibitors; shares compounds with IMP-1 inhibitor; purified IMP-1 enzyme, absorbance substrate hydrolysis; inhibition, % at 5.6 µM; hit rate 60% among 200; AID 2189; in the data active = inhibition above about 4.9%;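 also: 0% = enzyme with vehicle and 100% = vehicle without enzyme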
* hit, by the source's call; . = no result shown. Only some compounds are listed: those with a hit (about 2.9% of all), similar ones and a draw of the others.

SMILES | IMP-1 inhibitor | PolyA inh | SUMO Mot1 rescue | NALP1 yeast inh | VIM-2 inhibitor | NALP3 yeast inh | VIM-2 inh confirm | TEM-1 inh 2 | IMP-1 confirm
Cc1nn(-c2ccccc2)c(Cl)c1/C=C(\CC(=O)O)c1nc2ccccc2s1 | 8.4* | 9 | -19 | -2 | 24* | 12 | 37* | -5 | 5.5*
CN(CC(=O)Nc1ccc(C#N)cc1)Cc1ccc(Cl)cc1 | -3 | 3 | 5 | 1 | -2 | 30 | . | . | .
CCC(C(=O)Nc1ccncc1)c1ccccc1 (stereo unspecified) | -4 | 8 | -8 | 22 | -2 | -9 | . | . | .
CCN(CC)c1ccc(/C=C(\C#N)C(=O)NCc2ccco2)cc1 | 5.3* | . | 6 | 31 | 18* | . | -3 | -6 | -4
CC(=O)N(c1cccc(C)c1)C1SC(=O)N(c2ccccc2)C1=O (stereo unspecified) | 12* | -13 | -12 | 3 | 8.3* | 11 | 9.0* | -5 | 18*
C[n+]1cc(C(=O)N2CCCCC2)ccc1/C=C/c1c[nH]c2ccccc12 | 4.9* | 1 | 6 | 3 | 7 | 13 | 14* | 0.5* | 5.6*
CCOc1ccccc1-c1nnc(SCC(=O)NC2(C#N)CCCC2)o1 | . | . | 18 | . | . | 1 | . | . | .
Cc1ccc(NC(=O)C2C(c3ccccc3)C=CC(c3ccccc3)C2C(=O)O)cc1 (stereo unspecified) | 85* | 6 | 71 | 24 | 46* | 4 | 7 | -4 | 61*
COn1c(=O)c(=O)n(O)c2ccccc21 | -2 | 1 | -7 | 8 | -2 | 13 | . | . | .
O=C1N=c2ccccc2=C1c1sc(Nc2cccc(O)c2)nc1O | -6 | -5 | 18 | 12 | -3 | 14 | . | . | .
O=C(O)C1Sc2[nH]c(=O)sc2C2c3ccc(O)cc3OC(=O)C12 (stereo unspecified) | 8.6* | . | 161 | -23 | 7.9* | 3 | 5 | -5 | 4
CCN1C(=O)c2cccc3c(N)ccc(c23)C1=O | 43* | -13 | -3 | 13 | 48* | -3 | 45* | 51* | 35*
COc1cc(OC)cc(C2=NCCN2)c1 | -4 | 4 | 13 | 17 | -1 | 3 | . | . | .
CSCC(=O)NS(=O)(=O)c1ccc(C)cc1 | -3 | 14 | 10 | 18 | -5 | 12 | . | . | .
CC(OC(=O)c1c2c(nc3ccccc13)/C(=C\c1ccc3c(c1)OCO3)CCC2)C(=O)Nc1ccc(S(N)(=O)=O)cc1 (stereo unspecified) | 13* | . | . | 20 | 18* | . | 15* | 29* | 10*
CCCCCCn1c(=O)[nH]c2nc3cc(N)ccc3nc2c1=O | 16* | 2 | 0 | 25 | 12* | . | 15* | 31* | 13*
O=C(CSC1CC(=O)N(CCc2ccccc2)C1=O)Nc1ccc(Br)cc1 (stereo unspecified) | -2 | 24 | 22 | 13 | -1 | 3 | . | . | .
O=C1CC(NCc2ccc3c(c2)OCO3)C(=O)N1CCc1ccccc1 (stereo unspecified) | 42* | -12 | 5 | 10 | 47* | 6 | -2 | -5 | -4
COc1ccc(CCNc2nc3ccccc3n3cnnc23)cc1OC | -3 | 3 | . | 2 | -2 | 8 | . | . | .
C/C(=N\Nc1ncnc2sc(C)c(C)c12)c1ccccn1 | 13* | 20 | -15 | -4 | 14* | 23 | 38* | 7.1* | 4
CN1CCN(S(=O)(=O)c2ccc(-c3ccc(Cl)cc3)cc2)CC1 | 42* | 2 | 1 | 11 | 11* | 48 | 4 | -4 | -3
Cc1ccccc1Nc1nnc(SCC(=O)NCc2ccco2)s1 | -3 | . | . | -11 | -1 | 1 | . | . | .
c1nc(NCCN2CCOCC2)c2sc3nc(N4CCOCC4)c4c(c3c2n1)CCC4 | 7.6* | 17 | 18 | 2 | 9.5* | . | 16* | -4 | -1
O=C(CSc1nnc(-c2ccc(O)cc2)n1-c1ccccc1)CC(=O)Nc1ccccc1 | 7.9* | -15 | -5 | 6 | 16* | -6 | 0 | -5 | -3
Cc1ccc2nc3c(cc(C(=O)NCCCn4ccnc4)n3C)c(=O)n2c1 | 8.4* | 8 | 4 | 4 | 15* | -10 | 2 | -1 | -2
SMILES | IMP-1 inhibitor | PolyA inh | SUMO Mot1 rescue | NALP1 yeast inh | VIM-2 inhibitor | NALP3 yeast inh | VIM-2 inh confirm | TEM-1 inh 2 | IMP-1 confirm
Cc1cccc(C)c1NC(=O)COC(=O)c1c2c(nc3ccccc13)/C(=C\c1ccc3c(c1)OCO3)CCC2 | 17* | . | 86 | 9 | 20* | . | 0 | -4 | -1
COc1ccccc1/C=C1\SC(N2CCC(C)CC2)=NC1=O | -3 | 13 | -9 | 22 | -2 | 25 | . | . | .
Cc1nn(-c2ccc(F)cc2)c(Cl)c1/C=C(\CC(=O)O)c1nc2ccccc2s1 | 7.9* | -11 | 15 | 6 | 32* | 11 | 34* | -2 | 1
C=CC#CC[N+]1(CC#Cc2ccccc2)CCOCC1 | 20* | 0 | . | -6 | 20* | . | 34* | -5 | -3
Clc1cccc(-c2ccc3ncnc(NCc4cccs4)c3c2)c1 | . | . | 198 | . | . | 10 | . | . | .
CC(=O)Nc1cc2nc(C)n(Cc3ccc([N+](=O)[O-])cc3)c2nc1C | -2 | 8 | 10 | 3 | -1 | 13 | . | . | .
CCN(CC)c1ccc(/C=C/C(=O)c2ccc(Br)cc2)cc1 | 8.0* | -22 | -2 | 35 | 14* | . | 33* | 48* | 31*
CC(C)C(CCN1C(=O)c2ccccc2C1=O)c1ccco1 (stereo unspecified) | 7.3* | -13 | -4 | 4 | 15* | 35 | 33* | -1 | 19*
CCOC(=O)C1CCN(CC(O)COCc2cccs2)CC1 (stereo unspecified) | -3 | 17 | 0 | 7 | -3 | 4 | . | . | .
O=C(CSc1cccc[n+]1[O-])Nc1cc([N+](=O)[O-])ccc1Cl | -1 | 10 | -19 | 14 | -2 | -14 | . | . | .
Cc1ccc2[nH]c(=O)c(-c3noc(CC(C)C)n3)cc2c1 | 0 | 16 | -12 | 13 | -1 | -18 | . | . | .
Cc1nc2scc(-c3ccccc3)c2c(=O)n1N=C1C=CC(=O)C=C1 | 0 | -11 | . | -19 | 1 | 22 | . | . | .
Cc1nn(C)c(C)c1N1C(=O)c2cccc3c(N)ccc(c23)C1=O | 35* | . | 8 | 34 | 31* | . | 42* | 55* | 38*
CCCN1CCN(CCCNC(=O)c2ccc(CS(=O)c3ccc(OC)cc3)o2)CC1 (stereo unspecified) | -1 | -7 | 17 | 8 | -1 | 22 | . | . | .

Source: PubChem BioAssay (several laboratories)
